Laboratory results published in article PMC4314522 (Molecular Metabolism, 2014).
Read-outs that look alike come from different tables or passages of the source.

Columns and labels:
[1] = biological target: T1, human GPR40 (Homo sapiens, UniProt O14842); format: binding
[2] = biological target: T1, human GPR40; format: binding; remark: listed apart in the source
[3] = biological target: T1, human GPR40; assay: IP turnover assay in transiently transfected COS-7 cells; format: cell-based; settings: for Emax: COS-7, read-out: IP3 (in vitro) Emax
[4] = biological target: T1, human GPR40; assay: cAMP accumulation assay in transiently transfected COS-7 cells; format: cell-based; settings: for Stimulation of cAMP accumulation (in words): COS-7 transfected with GPR40
[5] = test system: mouse colonic crypt cultures (WT); assay: Total GLP-1 release from primary colonic crypt cultures, WT mice; format: cell-based; settings: 1 μM ligand, 2 h, relative to basal (vehicle)
Outline: (§1)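 Colonic crypts from male C57BL/6 littermates were collagenase-digested and seeded on Matrigel. […] Next day, cells were exposed to ligands for 2 h at 37 °C, in triplicate, in standard solution with 0.1% fatty-acid-free BSA and 10 mM glucose. Synthetic ligands were in DMSO; ALA was BSA-complexed at 6:1 molar. Total GLP-1 was measured by electrochemiluminescent immunoassay, expressed as fold over vehicle basal.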

[6] = test system: mouse colonic crypt cultures GPR40 (−/−); assay: Total GLP-1 release from primary colonic crypt cultures, Gpr40 KO mice; format: cell-based; settings: 1 μM ligand, 2 h, relative to basal (vehicle)
Outline: as §1

[7] = test system: plasma GLP-1; assay: Plasma total GLP-1 after oral gavage in fasted mice; format: in vivo, mouse; settings: 30 mg/kg oral, 30 min, overnight fasted mice; vehicle about 5 pmol/L
[8] = test system: plasma GIP; assay: Plasma GIP after oral gavage in fasted mice; format: in vivo, mouse; settings: 30 mg/kg oral, 30 min, overnight fasted mice
[9] = PK experiments; settings: mouse, in vivo, po, 30 mg/kg
[10] = phase-II studies, cited from earlier work

T1 sequence (O14842 whole entry): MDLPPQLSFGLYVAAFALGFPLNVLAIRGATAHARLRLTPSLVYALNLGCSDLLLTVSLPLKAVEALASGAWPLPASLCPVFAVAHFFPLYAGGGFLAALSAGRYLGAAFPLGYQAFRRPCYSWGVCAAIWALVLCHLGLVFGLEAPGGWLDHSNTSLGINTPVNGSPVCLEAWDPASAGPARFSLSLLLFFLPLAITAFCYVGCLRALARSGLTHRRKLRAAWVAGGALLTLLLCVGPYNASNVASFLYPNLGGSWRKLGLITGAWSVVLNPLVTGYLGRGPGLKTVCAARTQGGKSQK

| Binding (in vitro) [3H]L358: positive or negative competitive binding [1] | IC50 [1] [µM] | Binding (in vitro) [3H]AM-1638: positive or negative competitive binding [2] | IC50 [2] [µM] | EC50 [3] [µM] | Emax [3] [%] | cAMP potency, fold lower than the potency for IP-accumulation ([4]; cAMP EC50 versus IP EC50) [fold] | Cmax [9] [µM] | EC50 [4] [µM] | SMILES | Stimulation of cAMP accumulation (in words) [4] | tGLP-1 (ex vivo) release, WT [5] [fold change] | tGLP-1 (ex vivo) release, GPR40 (−/−) [6] [fold change] | Plasma GLP-1, median of all experiments [7] [pmol/L] | Plasma GIP, median of all experiments ([8]; vehicle 53 pmol/L) [pmol/L] | Significance of plasma GIP increase (in words) [8] | Effect on HbA1c ([10]; without signs of hypoglycemia) | Effect on plasma GLP-1 [10] |
| --- | --- | --- | --- | --- | --- | --- | --- | --- | --- | --- | --- | --- | --- | --- | --- | --- | --- |
| (neg) | 0.026 | (pos) | 0.029 | 0.0251 | 170 ± 14 | 7 | 11 |  | COc1ccc(F)c(-c2ccc(COc3cccc([C@@H](CC(=O)O)C4CC4)c3)cc2C2=CCCC2(C)C)c1 [AM-1638] | stimulated cAMP accumulation robustly | 3.0 ± 0.54 | 1.1 ± 0.07 | 29 | 383 |  |  |  |
|  |  |  |  |  |  |  |  |  | CC(C)c1noc(C2CCN(c3ncnc(Nc4ccc(S(C)(=O)=O)cc4F)c3[N+](=O)[O-])CC2)n1 [AR231453] |  | 4.7 ± 0.3 |  |  |  |  |  |  |
|  |  |  |  | 12 | 56 ± 6 |  |  | > 1000 | CC/C=C\C/C=C\C/C=C\C/C=C\C/C=C\C/C=C\CCC(=O)O [DHA, docosahexaenoic acid] | not able to stimulate cAMP accumulation meaningfully |  |  |  |  |  |  |  |
| (pos) |  | (neg) |  |  | 98 ± 4 |  | 2 |  | Cc1cc(OCCCS(C)(=O)=O)cc(C)c1-c1cccc(COc2ccc3c(c2)OC[C@H]3CC(=O)O)c1 [TAK-875, fasiglifam] | no or very limited stimulation of cAMP production | 1.5 ± 0.08 | 1.1 ± 0.12 | 10.8 |  | only increased plasma GIP significantly in one of the three experiments | decreased HbA1c as efficiently as sulfonylurea | no effect |
